Source: ChEMBL document CHEMBL5137084 (J Med Chem, 2022)
Calls of active or inactive are those of the source. The rule behind the calls is not given here.

How the values were obtained:
[1] = Ratio of prodrug conversion in carboxylesterase 1 knockout C57BL/6 mouse brain to plasma assessed as 2,6-Dimethoxy-4-(4-phenyl-5-thiophen-2-yl-1H-imidazol-2-yl)phenol release at 16.62 mg/kg, po administered as single dose measured after 2 hrs by LC-MS/MS analysis; assay type: ADME, organism-based
[2] = Tmax in carboxylesterase 1 knockout C57BL/6 mouse brain at 16.62 mg/kg, po administered as single dose measured upto 8 hrs by LC-MS/MS analysis; assay type: ADME, organism-based
[3] = Metabolic stability of the compound in carboxylesterase 1 knockout mouse brain assessed as parent compound remaining at 10 uM measured after 1 hr in by UPLC analysis; assay type: ADME, tissue-based
In short: (§1)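 Plasma, or liver or brain homogenised 10-fold in 0.1 M potassium phosphate buffer, from CES1−/− mice. Spiked with 10 μM prodrug (final) and shaken at 37 °C for 1 h, in triplicate. Samples at 0 and 1 h were quenched with three volumes of acetonitrile containing losartan. Intact prodrug was measured by UHPLC-orbitrap MS and expressed as % remaining, mean ± SE.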

[4] = Prodrug conversion in carboxylesterase 1 knockout C57BL/6 mouse plasma assessed as increase in 2,6-Dimethoxy-4-(4-phenyl-5-thiophen-2-yl-1H-imidazol-2-yl)phenol release at 16.62 mg/kg, po administered as single dose measured after 2 hrs by LC-MS/MS analysis; assay type: ADME, organism-based; conditions: in vivo
[5] = tested on: Mus musculus; test: Antiinflammatory activity against GFAP-EGFP transgenic mouse model assessed as as inhibition of GFP-labeled extracellular vesicle release at 3 to 10 mg/kg, po pretreated with compound for 30 mins followed by IL-1beta injection measured after 4 hrs; assay type: functional, organism-based; conditions: dose 3-10 mg/kg
In short: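 Euthanized 4 h later. Platelet-free plasma was prepared and GFP+ EVs were captured on anti-GFP antibody-coupled magnetic beads and counted by particle tracking, blinded. Mean ± SEM, one-way ANOVA with Tukey.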

[6] = Stability in carboxylesterase 1 knockout C57BL/6 mouse brain assessed as intact compound level at 16.62 mg/kg, po administered as single dose measured upto 8 hrs by LC-MS/MS analysis; assay type: ADME, organism-based; conditions: read-out: Stability
[7] = Half life in carboxylesterase 1 knockout C57BL/6 mouse plasma at 16.62 mg/kg, po administered as single dose measured upto 8 hrs by LC-MS/MS analysis; assay type: ADME, organism-based
[8] = Half life in carboxylesterase 1 knockout C57BL/6 mouse brain at 16.62 mg/kg, po administered as single dose measured upto 8 hrs by LC-MS/MS analysis; assay type: ADME, organism-based
[9] = Metabolic stability of the compound in carboxylesterase 1 knockout mouse liver assessed as parent compound remaining at 10 uM measured after 1 hr in by UPLC analysis; assay type: ADME, tissue-based; in short: as §1
[10] = Prodrug conversion in carboxylesterase 1 knockout C57BL/6 mouse brain assessed as increase in 2,6-Dimethoxy-4-(4-phenyl-5-thiophen-2-yl-1H-imidazol-2-yl)phenol release at 16.62 mg/kg, po administered as single dose measured after 2 hrs by LC-MS/MS analysis; assay type: ADME, organism-based; conditions: in vivo
[11] = Prodrug conversion in carboxylesterase 1 knockout C57BL/6 mouse plasma assessed as AUC of 2,6-Dimethoxy-4-(4-phenyl-5-thiophen-2-yl-1H-imidazol-2-yl)phenol at 16.62 mg/kg, po administered as single dose measured upto 8 hrs by LC-MS/MS analysis; assay type: ADME, organism-based; set-up: time < 8 hrs, dose 16.62 mg/kg, route po; conditions: in vivo
[12] = Prodrug conversion in carboxylesterase 1 knockout C57BL/6 mouse plasma assessed as Cmax of 2,6-Dimethoxy-4-(4-phenyl-5-thiophen-2-yl-1H-imidazol-2-yl)phenol at 16.62 mg/kg, po administered as single dose measured upto 8 hrs by LC-MS/MS analysis; assay type: ADME, organism-based; set-up: time < 8 hrs, dose 16.62 mg/kg, route po; conditions: in vivo
[13] = Metabolic stability of the compound in carboxylesterase 1 knockout mouse plasma assessed as parent compound remaining at 10 uM measured after 1 hr in by UPLC analysis; assay type: ADME, cell-free; in short: as §1
[14] = Stability in carboxylesterase 1 knockout C57BL/6 mouse plasma assessed as intact compound level at 16.62 mg/kg, po administered as single dose measured upto 8 hrs by LC-MS/MS analysis; assay type: ADME, organism-based; conditions: read-out: Stability
[15] = Tmax in carboxylesterase 1 knockout C57BL/6 mouse plasma at 16.62 mg/kg, po administered as single dose measured upto 8 hrs by LC-MS/MS analysis; assay type: ADME, organism-based
[16] = Prodrug conversion in carboxylesterase 1 knockout C57BL/6 mouse brain assessed as AUC of 2,6-Dimethoxy-4-(4-phenyl-5-thiophen-2-yl-1H-imidazol-2-yl)phenol at 16.62 mg/kg, po administered as single dose measured upto 8 hrs by LC-MS/MS analysis; assay type: ADME, organism-based; set-up: dose 16.62 mg/kg, time < 8 hrs, route po; conditions: in vivo
[17] = Prodrug conversion in carboxylesterase 1 knockout C57BL/6 mouse brain assessed as Cmax of 2,6-Dimethoxy-4-(4-phenyl-5-thiophen-2-yl-1H-imidazol-2-yl)phenol at 16.62 mg/kg, po administered as single dose measured upto 8 hrs by LC-MS/MS analysis; assay type: ADME, organism-based; set-up: dose 16.62 mg/kg, time < 8 hrs, route po; conditions: in vivo
[18] = Protein binding in mouse plasma assessed as free fraction at 3 to 10 mg/kg, po by ultrafiltration assay; assay type: ADME, organism-based; conditions: dose 3-10 mg/kg

## CCC1CC(N2CCCCC2)CC(CC)N1C(=O)Oc1c(OC)cc(-c2nc(-c3ccccc3)c(-c3cccs3)[nH]2)cc1OC (stereo not drawn)
[1]
  BPR: 0.24
[2]
  Tmax: 2 h
[3]
  Stability: 100%
[4]
  Drug metabolism: 189.3 nM
[5]
  Activity: Active
[6]
  concentration at 8 h: 35.2 nM
[7]
  half-life: 2.7 h
[8]
  half-life: 1.8 h
[9]
  Stability: 100%
[10]
  Drug metabolism: 61.5 nM
[11]
  AUC: 1047 pmol·h/g
[12]
  Cmax: 190 pmol·h/g
[13]
  Stability: 92%
[14]
  concentration at 8 h: 283 nM
[15]
  Tmax: 2 h
[16]
  AUC: 247 pmol·h/g
[17]
  Cmax: 69 pmol·h/g
[18]
  fraction unbound: 0.9
